The source made the active and inactive calls. The calls are words filed in the database; no cut-off is given here.
Experiments:
Candida albicans = experiment: […] activity against Candida albicans at 25 ug/ml; type: functional, organism-based
Micrococcus luteus = experiment: Antibacterial activity against Micrococcus luteus at 25 ug/ml; type: functional, organism-based
[1] = Induction of preadipocyte differentiation into matured adipocyte in mouse ST-13 cells at 20 uM incubated for 2 to 8 days followed by compound wash out measured on day 12 by oil red O staining based phase contrast microscopy relative to control; type: functional
Procedure, shortened: (§1)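 Mouse ST-13 preadipocytes were seeded on day 1 at 1 × 10^4 cells/mL in DME/F-12 with 10% FBS and penicillin/streptomycin, at 37 °C under 5% CO2. Medium containing compound, or 20 nM rosiglitazone as positive control, was renewed on days 2, 5 and 8. On day 12 cells were formalin-fixed, rinsed in 60% 2-propanol, stained with 0.24% Oil Red O and imaged by phase-contrast microscopy at 100×.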

Escherichia coli = experiment: Antibacterial activity against Escherichia coli at 25 ug/ml; type: functional, organism-based
[2] = Induction of preadipocyte differentiation into matured adipocyte in mouse ST-13 cells at 40 uM incubated for 2 to 8 days followed by compound wash out measured on day 12 by oil red O staining based phase contrast microscopy relative to control; type: functional; procedure, shortened: as §1

Row | SMILES | Activity (Candida albicans) | Activity (Micrococcus luteus) | Activity [1] | Activity (Escherichia coli) | Activity [2]
1 | CCCCC(=O)O[C@H](C)/C=C(\C)[C@H](O)[C@H](C)/C=C/C=C/CC[C@@H](O)CC1=C(C)C(=O)C(C)(O)O1 (stereo partly specified) | inactive | inactive | 22% | inactive | 33%
2 | CCCCC(=O)[C@H](C)/C=C(\C)[C@H](O)[C@H](C)/C=C/C=C/CC[C@@H](O)CC1=C(C)C(=O)C(C)(O)O1 (stereo partly specified) | inactive | inactive | 45% | inactive | 73%
3 | CC1=C(C[C@H](O)CC/C=C/C=C/[C@@H](C)[C@@H](O)/C(C)=C/[C@@H](C)O)OC(C)(O)C1=O (stereo partly specified) |  |  | 9% |  | 

From ChEMBL document CHEMBL4145633, “Linfuranones B and C, Furanone-Containing Polyketides from a Plant-Associated Sphaerimonospora mesophila” (2018)
